# Results: ChEMBL document CHEMBL4715736, “Identification of anticancer agents based on the thieno[2,3-b]pyridine and 1H-pyrazole molecular scaffolds” (2016)
# Tests used:
# Format in all cases: functional
# NCI-H522 [1] = test: Growth inhibition of human NCI-H522 cells assessed as cell growth at 0.01 uM incubated for 48 hrs by sulforhodamine B assay relative to control; conditions: read-out: Activity
# HCT-116 [2] = test: Growth inhibition of human HCT-116 cells assessed as cell growth at 0.01 uM incubated for 48 hrs by sulforhodamine B assay relative to control; conditions: read-out: Activity
# SF-268 [3] = test: Growth inhibition of human SF-268 cells assessed as cell growth at 0.01 uM incubated for 48 hrs by sulforhodamine B assay relative to control; conditions: read-out: Activity
# SNB-19 = test: Growth inhibition of human SNB-19 cells assessed as cell growth at 0.01 uM incubated for 48 hrs by sulforhodamine B assay relative to control; conditions: read-out: Activity
# IGROV-1 = test: Growth inhibition of human IGROV-1 cells assessed as cell growth at 0.01 uM incubated for 48 hrs by sulforhodamine B assay relative to control; conditions: read-out: Activity
# TK-10 = test: Growth inhibition of human TK-10 cells assessed as cell growth at 0.01 uM incubated for 48 hrs by sulforhodamine B assay relative to control; conditions: read-out: Activity
# KM12 = test: Growth inhibition of human KM12 cells assessed as cell growth at 0.1 uM incubated for 48 hrs by sulforhodamine B assay relative to control; conditions: read-out: Activity
# SNB-75 = test: Growth inhibition of human SNB-75 cells assessed as cell growth at 0.1 uM incubated for 48 hrs by sulforhodamine B assay relative to control; conditions: read-out: Activity
# CAKI-1 [4] = test: Growth inhibition of human CAKI-1 cells assessed as cell growth at 0.1 uM incubated for 48 hrs by sulforhodamine B assay relative to control; conditions: read-out: Activity
# Summary of the method: (§1)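 NCI Developmental Therapeutics Program NCI60 panel. Compounds that were active in the 10 µM one-dose screen went on to dose–response testing. Growth at each concentration is expressed relative to untreated control (100%). GI50 (concentration giving 50% of maximal inhibition of proliferation) and TGI (concentration giving total growth inhibition) were derived from the curves.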
# MCF7 [5] = test: Growth inhibition of human MCF7 cells assessed as cell growth at 0.1 uM incubated for 48 hrs by sulforhodamine B assay relative to control; conditions: read-out: Activity
# MOLT-4 [6] = test: Growth inhibition of human MOLT-4 cells assessed as cell growth at 1 uM incubated for 48 hrs by sulforhodamine B assay relative to control; conditions: read-out: Activity
# HOP-62 = test: Growth inhibition of human HOP-62 cells assessed as cell growth at 1 uM incubated for 48 hrs by sulforhodamine B assay relative to control; conditions: read-out: Activity
# NCI-H522 [7] = test: Growth inhibition of human NCI-H522 cells assessed as cell growth at 1 uM incubated for 48 hrs by sulforhodamine B assay relative to control; conditions: read-out: Activity
# HT-29 [8] = test: Growth inhibition of human HT-29 cells assessed as cell growth at 1 uM incubated for 48 hrs by sulforhodamine B assay relative to control; conditions: read-out: Activity
# OVCAR-8 [9] = test: Growth inhibition of human OVCAR-8 cells assessed as cell growth at 1 uM incubated for 48 hrs by sulforhodamine B assay relative to control; conditions: read-out: Activity
# 786-0 = test: Growth inhibition of human 786-0 cells assessed as cell growth at 1 uM incubated for 48 hrs by sulforhodamine B assay relative to control; conditions: read-out: Activity; summary of the method: as §1
# UO-31 = test: Growth inhibition of human UO-31 cells assessed as cell growth at 1 uM incubated for 48 hrs by sulforhodamine B assay relative to control; conditions: read-out: Activity
# MCF7 [10] = test: Growth inhibition of human MCF7 cells assessed as cell growth at 1 uM incubated for 48 hrs by sulforhodamine B assay relative to control; conditions: read-out: Activity
# NCI-H23 = test: Growth inhibition of human NCI-H23 cells assessed as cell growth at 100 uM incubated for 48 hrs by sulforhodamine B assay relative to control; conditions: read-out: Activity
# HT-29 [11] = test: Growth inhibition of human HT-29 cells assessed as cell growth at 100 uM incubated for 48 hrs by sulforhodamine B assay relative to control; conditions: read-out: Activity
# SF-539 = test: Growth inhibition of human SF-539 cells assessed as cell growth at 100 uM incubated for 48 hrs by sulforhodamine B assay relative to control; conditions: read-out: Activity
# SK-MEL-28 = test: Growth inhibition of human SK-MEL-28 cells assessed as cell growth at 100 uM incubated for 48 hrs by sulforhodamine B assay relative to control; conditions: read-out: Activity
# Hs-578T = test: Growth inhibition of human Hs-578T cells assessed as cell growth at 100 uM incubated for 48 hrs by sulforhodamine B assay relative to control; conditions: read-out: Activity
# MOLT-4 [12] = test: Growth inhibition of human MOLT-4 cells incubated for 48 hrs by sulforhodamine B assay
# Summary of the method: (§2)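 NCI60 panel at the NCI Developmental Therapeutics Program. Only compounds active in the 10 µM screen went to dose-response testing. GI50, the concentration giving 50% of maximal inhibition of proliferation, and TGI, the concentration giving total growth inhibition, were derived from the dose-response curves.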
# HOP-92 = test: Growth inhibition of human HOP-92 cells incubated for 48 hrs by sulforhodamine B assay; summary of the method: as §2
# NCI-H522 [13] = test: Growth inhibition of human NCI-H522 cells incubated for 48 hrs by sulforhodamine B assay; summary of the method: as §2
# HCC 2998 = test: Growth inhibition of human HCC 2998 cells incubated for 48 hrs by sulforhodamine B assay
# HCT-116 [14] = test: Growth inhibition of human HCT-116 cells incubated for 48 hrs by sulforhodamine B assay; summary of the method: as §2
# HCT-15 = test: Growth inhibition of human HCT-15 cells incubated for 48 hrs by sulforhodamine B assay; summary of the method: as §2
# SW-620 = test: Growth inhibition of human SW-620 cells incubated for 48 hrs by sulforhodamine B assay
# Summary of the method: (§3)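 NCI DTP 60-line human tumour panel. Dose-response curves were run only for ligands active in the initial 10 µM screen. GI50 (concentration giving 50% of maximal inhibition of proliferation) and TGI (concentration giving total growth inhibition) were derived from these curves.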
# SF-268 [15] = test: Growth inhibition of human SF-268 cells incubated for 48 hrs by sulforhodamine B assay; summary of the method: as §3
# OVCAR-8 [16] = test: Growth inhibition of human OVCAR-8 cells incubated for 48 hrs by sulforhodamine B assay; summary of the method: as §3
# NCI/ADR-RES = test: Growth inhibition of human NCI/ADR-RES cells incubated for 48 hrs by sulforhodamine B assay; summary of the method: as §2
# CAKI-1 [17] = test: Growth inhibition of human CAKI-1 cells incubated for 48 hrs by sulforhodamine B assay; summary of the method: as §1
# RXF 393 = test: Growth inhibition of human RXF 393 cells incubated for 48 hrs by sulforhodamine B assay; summary of the method: as §3
# [18] = read-out: LC50 (the source's name)
smiles,measurement,setting,value
Cc1cccc(NC(=O)c2sc3nc4c(cc3c2N)C(=O)CCC4)c1,growth at 0.01 µM,NCI-H522 [1],84%
same,growth at 0.01 µM,HCT-116 [2],93%
same,growth at 0.01 µM,SF-268 [3],99%
same,growth at 0.01 µM,SNB-19,94%
same,growth at 0.01 µM,IGROV-1,100%
same,growth at 0.01 µM,TK-10,91%
same,growth at 0.1 µM,KM12,65%
same,growth at 0.1 µM,SNB-75,75%
same,growth at 0.1 µM,CAKI-1 [4],73%
same,growth at 0.1 µM,MCF7 [5],56%
same,growth at 1 µM,MOLT-4 [6],54%
same,growth at 1 µM,HOP-62,30%
same,growth at 1 µM,NCI-H522 [7],-35%
same,growth at 1 µM,HT-29 [8],2%
same,growth at 1 µM,OVCAR-8 [9],47%
same,growth at 1 µM,786-0,30%
same,growth at 1 µM,UO-31,55%
same,growth at 1 µM,MCF7 [10],18%
same,growth at 100 µM,NCI-H23,12%
same,growth at 100 µM,HT-29 [11],3%
same,growth at 100 µM,SF-539,-25%
same,growth at 100 µM,SK-MEL-28,-15%
same,growth at 100 µM,Hs-578T,-48%
same,TGI,MOLT-4 [12],> 100 µM
same,CC50,MOLT-4 [12]; [18],> 100 µM
same,GI50,HOP-92,1 µM
same,LC50 (concentration killing 50% of the starting cells),HOP-92,> 100 µM
same,TGI,HOP-92,≥ 100 µM
same,GI50,NCI-H522 [13],0.107 µM
same,LC50,NCI-H522 [13],> 100 µM
same,TGI,NCI-H522 [13],621 µM
same,GI50,HCC 2998,0.383 µM
same,TGI,HCC 2998,> 100 µM
same,CC50,HCC 2998; [18],> 100 µM
same,GI50,HCT-116 [14],0.28 µM
same,LC50 (concentration killing 50% of cells),HCT-116 [14],> 100 µM
same,TGI,HCT-116 [14],> 100 µM
same,GI50,HCT-15,0.27 µM
same,LC50,HCT-15,> 100 µM
same,TGI,HCT-15,> 100 µM
same,GI50,SW-620,0.193 µM
same,LC50 (concentration killing 50% of cells),SW-620,> 100 µM
same,TGI,SW-620,≥ 100 µM
same,GI50,SF-268 [15],1.54 µM
same,LC50 (concentration killing 50% of cells),SF-268 [15],> 100 µM
same,TGI,SF-268 [15],> 100 µM
same,GI50,OVCAR-8 [16],0.0171 µM
same,TGI,OVCAR-8 [16],≥ 100 µM
same,CC50,OVCAR-8 [16]; [18],> 100 µM
same,GI50,NCI/ADR-RES,0.23 µM
same,TGI,NCI/ADR-RES,≥ 100 µM
same,CC50,NCI/ADR-RES; [18],> 100 µM
same,GI50,CAKI-1 [17],0.359 µM
same,TGI,CAKI-1 [17],> 100 µM
same,CC50,CAKI-1 [17]; [18],> 100 µM
same,GI50,RXF 393,0.167 µM
same,TGI,RXF 393,≥ 100 µM
same,CC50,RXF 393; [18],> 100 µM
